The target in assay [1] is D(1A) dopamine receptor (Rattus norvegicus) (UniProt P18901). Briefly: Affinity towards Dopamine receptor D1 was evaluated in rat striatal membrane using [3H]SCH-23,390 as radioligand. The assay is classed as cell membranes. As to conditions: Striatum. In short, it runs like this:
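Male Sprague-Dawley rats, 200–400 g; striatum dissected from coronal slices, used fresh or held at -70 °C. Membranes homogenized and twice centrifuged at 27000g in ice-cold 50 mM HEPES, 4.0 mM MgCl2, pH 7.4, final ca. 2.0 mg wet weight/mL. Incubation with [3H]SCH23390 at 37 °C for 15 min; bound radioactivity by liquid scintillation; protein by Lowry.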

The target of assay [2] is D(2) dopamine receptor (Rattus norvegicus) (UniProt P61169). Briefly: Affinity towards Dopamine receptor D2 was evaluated in rat striatal membrane using [3H]spiperone as radioligand. The class given is cell membranes. As to conditions: Striatum.
Assay [3] is filed under the species Rattus norvegicus. Briefly: Evaluated for the maximum stimulation of adenylate cyclase in rat striatal tissue with respect to the maximum stimulation caused by dopamine. The assay is classed as functional, Striatum.
Assay [4] concerns the target D(1A) dopamine receptor (Rattus norvegicus, UniProt P18901). Briefly: Effective concentration was determined for the adenylate cyclase activity in rat striatal tissue as a measure of Dopamine receptor D1 functional activity. The assay is classed as tissue-based, Striatum.

Sequence of D(2) dopamine receptor (Rattus norvegicus) (P61169 whole entry): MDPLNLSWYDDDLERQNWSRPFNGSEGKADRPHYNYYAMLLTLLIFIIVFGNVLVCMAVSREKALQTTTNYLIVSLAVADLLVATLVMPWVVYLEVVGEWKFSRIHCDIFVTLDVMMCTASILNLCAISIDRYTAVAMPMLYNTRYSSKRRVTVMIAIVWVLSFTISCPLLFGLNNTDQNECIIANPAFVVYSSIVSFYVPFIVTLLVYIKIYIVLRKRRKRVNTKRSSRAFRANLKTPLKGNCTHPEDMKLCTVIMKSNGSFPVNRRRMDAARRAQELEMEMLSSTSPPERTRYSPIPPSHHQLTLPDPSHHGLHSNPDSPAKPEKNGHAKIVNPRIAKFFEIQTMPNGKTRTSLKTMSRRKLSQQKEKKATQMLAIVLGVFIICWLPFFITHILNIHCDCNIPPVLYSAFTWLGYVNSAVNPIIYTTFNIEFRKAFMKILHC
Sequence of D(1A) dopamine receptor (Rattus norvegicus) (P18901 whole entry): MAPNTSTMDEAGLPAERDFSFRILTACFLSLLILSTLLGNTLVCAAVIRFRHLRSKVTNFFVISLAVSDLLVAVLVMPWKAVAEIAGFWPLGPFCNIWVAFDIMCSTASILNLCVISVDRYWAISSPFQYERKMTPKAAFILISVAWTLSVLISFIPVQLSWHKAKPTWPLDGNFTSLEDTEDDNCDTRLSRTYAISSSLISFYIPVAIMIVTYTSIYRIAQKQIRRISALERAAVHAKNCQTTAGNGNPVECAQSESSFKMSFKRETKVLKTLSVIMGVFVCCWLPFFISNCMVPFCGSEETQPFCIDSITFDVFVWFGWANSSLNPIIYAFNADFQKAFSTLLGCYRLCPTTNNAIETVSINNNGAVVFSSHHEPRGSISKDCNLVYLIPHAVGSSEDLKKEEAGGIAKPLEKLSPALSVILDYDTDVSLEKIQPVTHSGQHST
Sequence of D(1A) dopamine receptor (P18901 whole entry): as above

On to `C=CCN1CCc2c(cc(O)c(O)c2Cl)[C@@H](c2ccccc2)C1`, for which the K0.5 in assay [1] was 4 nM; in assay [2], 73 nM. This compound yielded a Stimulation in assay [3] of 94%.

Consider `Oc1cc2c(cc1O)[C@H]1c3ccccc3CN[C@@H]1CC2` [DIHYDREXIDINE], for which the K0.5 in assay [1] was determined as 2.3 nM; in assay [2] it was 43.8 nM. Moreover, the Stimulation in assay [3] is on record as 120%.

On to `NC[C@@H]1O[C@H](c2ccccc2)Cc2c1ccc(O)c2O`, for which the K0.5 amounted to 0.9 nM in assay [1] and 41 nM in assay [2]. The same compound came in with a Stimulation in assay [3] of 96%.

With `C=CCN1Cc2ccccc2[C@@H]2c3cc(O)c(O)cc3CC[C@H]21`, the values for the K0.5 in assay [1] and in assay [2] were 328 nM and 182 nM, respectively. The same compound returned an EC50 in assay [4] of over 10 µM. The Stimulation in assay [3] is reported as 32%.

The compound `NC[C@@H]1O[C@H](C23CC4CC(CC(C4)C2)C3)Cc2c1ccc(O)c2O` gave a Stimulation in assay [3] of 92%.

With `Oc1ccc2c(c1O)CCC(NCc1ccccc1)C2` (configuration not stated), the K0.5 in assay [1] and in assay [2] was over 1000 nM in each case. Besides, in assay [4], the EC50 was over 1 µM. Besides, the Stimulation in assay [3] amounted to 38%.

With `Oc1cc2c(cc1O)CC(NCc1ccccc1)CC2` (configuration not stated), the results for the K0.5 in assay [1] and in assay [2] were over 1000 nM and 335 nM, respectively. Besides, the EC50 in assay [4] is over 10 µM. For the same compound, the Stimulation in assay [3] came to 25%.

In assay [2], `CN1CCc2cc(Cl)c(O)cc2[C@@H](c2ccccc2)C1` gave a K0.5 of 600 nM.

Consider `CN1Cc2ccccc2[C@@H]2c3ccc(O)c(O)c3CC[C@H]21`, for which the K0.5 in assay [1] stood at 477 nM; in assay [2], 61 nM. This compound also yielded an EC50 in assay [4] of over 10 µM. Also, the Stimulation in assay [3] came out at 22%.

With `CCCN1CCC[C@@H]2Cc3n[nH]cc3C[C@H]21`, the K0.5 was over 10000 nM in assay [1] and 49 nM in assay [2].

As to `Oc1cc2c(cc1O)[C@@H]1c3ccccc3CN[C@@H]1CC2` (relative stereo), the K0.5 in assay [1] and in assay [2] was over 1000 nM throughout. Besides, the Stimulation in assay [3] is given as 17%.

`Oc1ccc([C@@H]2CNCc3sccc32)cc1O`: the K0.5 in assay [1] is 61 nM; in assay [2], 142 nM. Besides, the EC50 in assay [4] came to 0.7 µM. The compound further yielded a Stimulation in assay [3] of 120%.

Compound `NCCc1ccc(O)c(O)c1` [DOPAMINE] came in with a K0.5 in assay [1] of 267 nM. The compound further had a Stimulation in assay [3] of 100%.

As for `CCCN1Cc2ccccc2[C@@H]2c3cc(O)c(O)cc3CC[C@H]21`, the results for the K0.5 in assay [1] and in assay [2] were 326 nM and 27 nM, respectively. For the same compound, the EC50 in assay [4] was over 10 µM. In assay [3], this compound gave a Stimulation of 36%.

The values are drawn from ChEMBL document CHEMBL1129293 (J Med Chem, 1996).
